Here are results for 9 molecules from ChEMBL document CHEMBL3272134, “Diastereoisomers of 5,10-methylene-5,6,7,8-tetrahydropteroyl-D-glutamic acid” (J Med Chem, 1977).

Calls of active or inactive are those of the source. The rule behind the calls is not given here.

Data set [1] has as its target Dihydrofolate reductase (Lactobacillus casei) (UniProt P00381). The experiment in a line: Inhibition of Lactobacillus casei dihydrofolate reductase using 7,8-Dihydropteroyl-L-glutamate as substrate at 1.5 x 10^-5 M by spectrophotometric analysis. Particulars: Lacticaseibacillus casei.
For data set [2] the target is unchanged. Put plainly: Inhibition of Lactobacillus casei dihydrofolate reductase using 7,8-Dihydropteroyl-L-glutamate as substrate at 1.5 x 10^-5 M relative to control. Particulars: Lacticaseibacillus casei.
Data set [3] deals with Pediococcus. Put plainly: Induction of growth of Pediococcus cerevisiae ATCC 8081 up to 5 ug/mL. The class given is functional.
The subject of data set [4] is Enterococcus faecium. Put plainly: Induction of growth of Streptococcus faecium ATCC 8043 up to 5 ug/mL. The class given is functional, organism-based.
Data set [5] has as its system Lacticaseibacillus casei. Put plainly: Induction of growth of Lactobacillus casei ATCC 7469 up to 5 ug/mL. The data set is classed as functional, organism-based.
Data set [6] deals with Pediococcus. Put plainly: Growth inhibition of Pediococcus cerevisiae ATCC 8081 up to 5 ug/mL. The data set is classed as functional. Summed up:
(§1)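 Media were as follows. L. casei ATCC 7469 was grown on folate assay broth with folate at 1 ng/mL. P. cerevisiae ATCC 8081 was grown on CF assay medium with dl-5-formyltetrahydrofolate at 1 ng/mL. S. faecium ATCC 8043 was grown on Flynn medium with folate at 1 ng/mL.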

Data set [7] deals with Enterococcus faecium. The experiment in a line: Growth inhibition of Streptococcus faecium ATCC 8043 up to 5 ug/mL. The data set is classed as functional, organism-based. Summed up: as §1
The test system of data set [8] is Lacticaseibacillus casei. Put plainly: Growth inhibition of Lactobacillus casei ATCC 7469 up to 5 ug/mL. The data set is classed as functional, organism-based. Summed up: as §1
Data set [9] has as its target T1, Thymidylate synthase (Lactobacillus casei) (UniProt P00469).
T1 sequence (whole entry): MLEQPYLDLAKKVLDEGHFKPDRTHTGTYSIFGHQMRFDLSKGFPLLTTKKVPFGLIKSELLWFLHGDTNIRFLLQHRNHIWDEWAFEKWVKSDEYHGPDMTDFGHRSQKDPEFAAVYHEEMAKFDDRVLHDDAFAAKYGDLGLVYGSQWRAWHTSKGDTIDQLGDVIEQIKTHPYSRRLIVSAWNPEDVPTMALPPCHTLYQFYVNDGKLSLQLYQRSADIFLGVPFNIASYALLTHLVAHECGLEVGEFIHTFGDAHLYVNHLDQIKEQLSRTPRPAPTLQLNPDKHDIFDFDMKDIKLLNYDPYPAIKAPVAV
Put plainly: Inhibition of Lactobacillus casei thymidylate synthetase using dl-5,10-Methylene tetrahydropteroyl-L-glutamate as substrate at 2.4 x 10^-5 M by spectrophotometric analysis. The note with it: Lacticaseibacillus casei.

Data set [10] deals with T1, Thymidylate synthase (Lactobacillus casei). The experiment in a line: Activity of Lactobacillus casei thymidylate synthetase at 4.5 x 10^-5 M by spectrophotometric analysis. Particulars: Lacticaseibacillus casei.
For data set [11] the target is unchanged. The experiment in a line: Inhibition of Lactobacillus casei thymidylate synthetase using dl-5,10-Methylene tetrahydropteroyl-L-glutamate as substrate at 2.4 x 10^-5 M relative to control. Particulars: Lacticaseibacillus casei.
Data set [12] shares this target. Put plainly: Activity of Lactobacillus casei thymidylate synthetase assessed as release of [3H] from [5-3H]-deoxyuridine 5' phosphate at 4.5 x 10^-5 M. The note with it: Lacticaseibacillus casei.
The target is the same in data set [13]. Put plainly: Inhibition of Lactobacillus casei thymidylate synthetase using dl-5,10-Methylene tetrahydropteroyl-L-glutamate as substrate at 9.2 x 10^-5 M relative to control. Particulars: Lacticaseibacillus casei.
Data set [14] shares this target. Put plainly: Inhibition of Lactobacillus casei thymidylate synthetase using dl-5,10-Methylene tetrahydropteroyl-L-glutamate as substrate at 9.2 x 10^-5 M by spectrophotometric analysis. The note with it: Lacticaseibacillus casei.
Data set [15] has the same target. The experiment in a line: Inhibition of Lactobacillus casei thymidylate synthetase using l-5,10-Methylene tetrahydropteroyl-L-glutamate as substrate at 6.3 x 10^-5 M by spectrophotometric analysis. The note with it: Lacticaseibacillus casei.
For data set [16] the target is unchanged. Put plainly: Inhibition of Lactobacillus casei thymidylate synthetase using l-5,10-Methylene tetrahydropteroyl-L-glutamate as substrate at 6.3 x 10^-5 M relative to control. Particulars: Lacticaseibacillus casei.
Data set [17] has the same target. The experiment in a line: Inhibition of Lactobacillus casei thymidylate synthetase using dl-5,10-Methylene tetrahydropteroyl-L-glutamate as substrate at 1 x 10^-4 M relative to control. Particulars: Lacticaseibacillus casei.
Data set [18] has the same target. The experiment in a line: Inhibition of Lactobacillus casei thymidylate synthetase using dl-5,10-Methylene tetrahydropteroyl-L-glutamate as substrate at 1 x 10^-4 M by spectrophotometric analysis. The note with it: Lacticaseibacillus casei.
Data set [19] shares this target. The experiment in a line: Inhibition of Lactobacillus casei thymidylate synthetase using dl-5,10-Methylene tetrahydropteroyl-L-glutamate as substrate at 3.3 x 10^-5 M by spectrophotometric analysis. Particulars: Lacticaseibacillus casei.
Data set [20] shares this target. Put plainly: Activity of Lactobacillus casei thymidylate synthetase at 7 x 10^-5 M by spectrophotometric analysis. Particulars: Lacticaseibacillus casei.
Data set [21] shares this target. Put plainly: Inhibition of Lactobacillus casei thymidylate synthetase using dl-5,10-Methylene tetrahydropteroyl-L-glutamate as substrate at 3.3 x 10^-5 M relative to control. Particulars: Lacticaseibacillus casei.
The target is the same in data set [22]. The experiment in a line: Inhibition of Lactobacillus casei thymidylate synthetase using dl-5,10-Methylene tetrahydropteroyl-L-glutamate as substrate at 1.3 x 10^-5 M relative to control. Particulars: Lacticaseibacillus casei.
Data set [23] has the same target. The experiment in a line: Inhibition of Lactobacillus casei thymidylate synthetase using dl-5,10-Methylene tetrahydropteroyl-L-glutamate as substrate at 1.3 x 10^-5 M by spectrophotometric analysis. Particulars: Lacticaseibacillus casei.
The target is the same in data set [24]. Put plainly: Activity of Lactobacillus casei thymidylate synthetase at 3 x 10^-4 M by spectrophotometric analysis. The note with it: Lacticaseibacillus casei.
Data set [25] shares this target. Put plainly: Activity of Lactobacillus casei thymidylate synthetase assessed as release of [3H] from [5-3H]-deoxyuridine 5' phosphate at 3 x 10^-4 M. The note with it: Lacticaseibacillus casei.
Data set [26] shares this target. The experiment in a line: Inhibition of Lactobacillus casei thymidylate synthetase at 1.7 x 10^-6 M relative to control. The note with it: Lacticaseibacillus casei.
Substrate in data set [27]: Nc1nc(=O)c2c([nH]1)NCC1CN(c3ccc(C(=O)N[C@@H](CCC(=O)O)C(=O)O)cc3)CN21
The experiment in a line: Activity of Lactobacillus casei thymidylate synthetase by spectrophotometric analysis. Particulars: Lacticaseibacillus casei.

Chain of Dihydrofolate reductase (Lactobacillus casei) (P00381 whole entry): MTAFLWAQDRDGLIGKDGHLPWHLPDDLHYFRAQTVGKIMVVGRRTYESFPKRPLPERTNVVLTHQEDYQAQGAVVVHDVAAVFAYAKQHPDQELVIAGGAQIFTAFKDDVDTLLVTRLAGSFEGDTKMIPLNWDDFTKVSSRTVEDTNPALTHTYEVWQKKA

As for `Nc1nc2c(c(=O)[nH]1)N1CN(c3ccc(C(=O)N[C@H](CCC(=O)O)C(=O)O)cc3)CC1CN2` (stereo in doubt; form 1), the deltaOD in [1] came out at 0.032 min⁻¹; in data set [9], 0.03 min⁻¹; in data set [10], 0 min⁻¹. Moreover, the inhibition in [2] and in [11] was 0% each time. Besides, the outcome in the data set on Pediococcus [3], with Enterococcus faecium [4] and in the data set with Lacticaseibacillus casei [5] was inactive. In addition, the “growth inhibition (GI)” value with Pediococcus [6], in the data set on Enterococcus faecium [7] and with Lacticaseibacillus casei [8] was “inactive” in each case. In data set [12], the Activity is below 2000 cpm.
For `Nc1nc2c(c(=O)[nH]1)N=C(CNc1ccc(C(=O)N[C@H](CCC(=O)O)C(=O)O)cc1)CN2`, the inhibition in data set [13] amounted to 10%. Besides, in data set [14], the deltaOD was 0.027 min⁻¹.
As for `Nc1nc(=O)c2c([nH]1)NCC1CN(c3ccc(C(=O)N[C@@H](CCC(=O)O)C(=O)O)cc3)CN21` (stereo in doubt), the outcome in the data set on Pediococcus [3], in the data set with Enterococcus faecium [4] and with Lacticaseibacillus casei [5] was inactive. Further, the “growth inhibition (GI)” value in the data set with Pediococcus [6], with Enterococcus faecium [7] and in the data set with Lacticaseibacillus casei [8] was “inactive” each time. In data set [15], this molecule gave a deltaOD of 0.02 min⁻¹. Moreover, in [16], the inhibition is 14%.
Turning to `Nc1nc(=O)c2c([nH]1)NCC(CNc1ccc(C(=O)N[C@@H](CCC(=O)O)C(=O)O)cc1)=N2`, the inhibition in data set [17] was 26%. The deltaOD in data set [18] turned out to be 0.02 min⁻¹.
Regarding `Nc1nc2c(c(=O)[nH]1)N1CN(c3ccc(C(=O)N[C@H](CCC(=O)O)C(=O)O)cc3)CC1CN2` (mixture of isomers), the outcome in the data set on Pediococcus [3], with Enterococcus faecium [4] and in the data set on Lacticaseibacillus casei [5] was inactive. In addition, the “growth inhibition (GI)” value in the data set with Pediococcus [6], in the data set with Enterococcus faecium [7] and in the data set with Lacticaseibacillus casei [8] was “inactive” each time. Moreover, the deltaOD stood at 0.03 min⁻¹ in data set [19] and 0 min⁻¹ in data set [20]. Also, in data set [21], the inhibition amounted to 0%.
Consider `Nc1nc2c(c(=O)[nH]1)N1CN(c3ccc(C(=O)N[C@H](CCC(=O)O)C(=O)O)cc3)CC1CN2` (stereo in doubt; form 2), for which the inhibition in data set [22] and in data set [2] was 0% throughout. The deltaOD in data set [1] worked out at 0.032 min⁻¹; in data set [10], 0 min⁻¹; in [23] it was 0.03 min⁻¹. The outcome with Pediococcus [3], with Enterococcus faecium [4] and in the data set with Lacticaseibacillus casei [5] was inactive. Besides, the “growth inhibition (GI)” value in the data set on Pediococcus [6], in the data set on Enterococcus faecium [7] and in the data set with Lacticaseibacillus casei [8] was “inactive” in each case. The Activity in data set [12] is below 2000 cpm.
Consider `Nc1nc(=O)c2c([nH]1)NCC1CN(c3ccc(C(=O)N[C@@H](CCC(=O)O)C(=O)O)cc3)CN21` (mixture of isomers), for which the outcome in the data set with Pediococcus [3], in the data set on Enterococcus faecium [4] and in the data set on Lacticaseibacillus casei [5] was inactive. Besides, the “growth inhibition (GI)” value in the data set with Pediococcus [6], in the data set on Enterococcus faecium [7] and in the data set with Lacticaseibacillus casei [8] was “inactive” in each case. The molecule further returned a deltaOD in data set [24] of 0.03 min⁻¹. Moreover, the Activity in data set [25] stood at 71000 cpm.
For `CN(Cc1ccc2nc(N)nc(O)c2c1)c1ccc(C(=O)N[C@@H](CCC(=O)O)C(=O)O)cc1`, the inhibition in data set [26] stood at 83%.

B1: Thymidylate synthase (Lactobacillus casei), P00469 (protein)
chain: MLEQPYLDLAKKVLDEGHFKPDRTHTGTYSIFGHQMRFDLSKGFPLLTTKKVPFGLIKSELLWFLHGDTNIRFLLQHRNHIWDEWAFEKWVKSDEYHGPDMTDFGHRSQKDPEFAAVYHEEMAKFDDRVLHDDAFAAKYGDLGLVYGSQWRAWHTSKGDTIDQLGDVIEQIKTHPYSRRLIVSAWNPEDVPTMALPPCHTLYQFYVNDGKLSLQLYQRSADIFLGVPFNIASYALLTHLVAHECGLEVGEFIHTFGDAHLYVNHLDQIKEQLSRTPRPAPTLQLNPDKHDIFDFDMKDIKLLNYDPYPAIKAPVAV
Regarding B1, the Km in [27] is 15 µM.

As a reminder, the inhibition is the percentage by which the read-out fell short of the control. The low end stands for a response near the control, the high end for a response far below the control. As usually defined, the Km is the substrate concentration at which the rate is half of its maximum.
